PLCg1 inh: blocks human PLC-gamma1 enzyme activity; P19174; 0.84% of 370,000 active; inhibition, % at 12.2 µM; AID 720700; purified PLC-gamma1, fluorogenic substrate, fluorescence; in the data active = inhibition above about 9.5%
PLCb3 inh: PLC-beta3 (human) inhibition, primary screen. Q01970. AID 720704. 0.18% of 370,000 active. inhibition, % at 12.2 µM. Purified PLC-beta3, fluorogenic substrate, fluorescence; in the data active = inhibition above about 11%;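 note: 0% = median of compound wells on plate and 100% = full blocker control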
Target sequence (Q01970 whole entry, looked up): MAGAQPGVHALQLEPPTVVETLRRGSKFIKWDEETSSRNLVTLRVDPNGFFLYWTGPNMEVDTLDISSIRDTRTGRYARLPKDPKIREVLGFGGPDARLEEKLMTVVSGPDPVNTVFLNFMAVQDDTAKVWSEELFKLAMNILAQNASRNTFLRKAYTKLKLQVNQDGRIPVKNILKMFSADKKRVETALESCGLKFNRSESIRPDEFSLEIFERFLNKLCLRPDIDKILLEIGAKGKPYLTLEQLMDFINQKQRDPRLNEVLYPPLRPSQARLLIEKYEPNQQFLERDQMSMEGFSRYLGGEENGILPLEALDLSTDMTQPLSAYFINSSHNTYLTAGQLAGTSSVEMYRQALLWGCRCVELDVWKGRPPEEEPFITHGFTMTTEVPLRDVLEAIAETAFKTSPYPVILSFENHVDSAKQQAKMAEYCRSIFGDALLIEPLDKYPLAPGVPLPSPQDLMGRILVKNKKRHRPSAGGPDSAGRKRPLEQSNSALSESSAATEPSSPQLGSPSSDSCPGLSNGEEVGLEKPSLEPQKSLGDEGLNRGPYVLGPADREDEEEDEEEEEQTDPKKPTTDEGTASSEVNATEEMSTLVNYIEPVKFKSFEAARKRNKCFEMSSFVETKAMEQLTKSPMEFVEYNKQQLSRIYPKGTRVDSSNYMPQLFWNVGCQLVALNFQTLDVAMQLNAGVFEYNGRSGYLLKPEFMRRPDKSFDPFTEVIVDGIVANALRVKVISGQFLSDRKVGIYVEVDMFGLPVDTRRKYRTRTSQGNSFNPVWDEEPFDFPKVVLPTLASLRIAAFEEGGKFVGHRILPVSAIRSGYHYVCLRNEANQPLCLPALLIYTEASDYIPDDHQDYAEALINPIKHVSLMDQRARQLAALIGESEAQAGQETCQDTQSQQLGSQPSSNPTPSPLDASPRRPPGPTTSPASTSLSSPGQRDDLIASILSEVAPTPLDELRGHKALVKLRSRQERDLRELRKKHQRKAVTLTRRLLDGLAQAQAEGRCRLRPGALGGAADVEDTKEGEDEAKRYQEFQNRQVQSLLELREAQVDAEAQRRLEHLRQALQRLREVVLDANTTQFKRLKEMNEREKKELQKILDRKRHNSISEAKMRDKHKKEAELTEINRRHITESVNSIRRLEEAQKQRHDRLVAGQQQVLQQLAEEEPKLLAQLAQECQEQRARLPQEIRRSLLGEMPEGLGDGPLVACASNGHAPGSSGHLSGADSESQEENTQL
Arr AP2 block: inhibitors of human beta-arrestin and AP2 interaction. 0.31% of 340,000 active. inhibition, % at 10 µM. AID 504490. FITC-arrestin peptide / GST-AP2 beads, flow cytometry; AP2 beta2 appendage carries R879A mutation;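 active = inhibition above a set limit, near 3 SD of compounds lacking own fluorescence, cut at about 54% in these data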;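 note: plate controls were DMSO wells for no effect and 5 µM unlabelled arrestin peptide for full effect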
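Measured by: flow cytometry, FL1 (488/535 nm); Material: AP2 appendage R879A on GSH beads; Evaluation: percent response; Timing: pre-incubation 12 min, peptide binding 1 h, room temperature; Also added: 50 nM FITC-arrestin peptide; Medium: PBS with 0.05% Tween 20 and 0.1% BSA.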
proCasp7 act: activates human procaspase-7, counter-screen for procaspase-3 activators; activation, % at 8.5 µM; 0.093% of 330,000 active; recombinant procaspase-7, Ac-DEVD-pNA absorbance 405 nm; D23A/D198A/D206A triple mutant, cannot self-cleave; scale: DMSO 0, 5 µM enzyme 100;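 active = percent activation above the screen-wide mean plus 3 SD, cut at about 25% in these data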
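Assay system: Uncleavable procaspase-7 mutant enzyme | Input: 2 µM procaspase-7 mutant as dispensed | Timing: 1 h compound preincubation, 2 h substrate cleavage, 25 °C | Repeats: One well per compound | Control set: DMSO wells as 0%, DMSO with 5 µM added PC-7 as 100% | Technique: Epi-absorbance of released pNA at 405 nm, two timepoints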
procasp3 activ: activates human procaspase-3; P42574; recombinant procaspase-3 D3A, Ac-DEVD-pNA absorbance 405 nm; activation, % at 8.5 µM; 0.11% of 330,000 active;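 active = activation above the mean of all tested compounds plus 3 SD, cut at about 21% in these data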;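 note: 0% = DMSO alone and 100% = DMSO wells spiked with extra 5 µM PC-3 D3A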
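material = Procaspase-3 D3A mutant | probe or stimulus = Ac-DEVD-pNA | compound = single dose, 8.5 µM nominal compound, 0.8% DMSO | timing = 1 h preincubation, 2 h reaction | measured by = 405 nm absorbance of p-nitroaniline, reads at 0 and 120 min | benchmarks = DMSO-only low control, 5 µM PC-3 D3A high control | repeats = singlicate, each compound tested once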
sPLA2-III inh: Inhibits HGIII-sPLA2 liposome hydrolysis, primary screen. QFRET BODIPY PC-A2 liposome hydrolysis, fluorescence. inhibition, % at 12.2 µM. 0.56% of 370,000 active;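 active = inhibition above mean plus 3 SD of compounds lying within the high and low control bounds, cut at about 19% in these data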;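 note: 0% = median of test compound wells and 100% = no enzyme DMSO wells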
sPLA2 confirm: human GIII-sPLA2 inhibition, confirmation | 34% of 2,000 active | recombinant hGIII-sPLA2, BODIPY PC-A2 QFRET fluorescence | shares compounds with sPLA2-III inh | inhibition, % at 12.2 µM | AID 743280;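 active = mean inhibition across triplicates above the hit cutoff set in the earlier primary screen, cut at about 19% in these data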;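 note: 0% = enzyme with DMSO and 100% = DMSO wells lacking enzyme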
535nm interf: counter-screen for HGIII-sPLA2 inhibitors: 535nm fluorescence interference; shares compounds with sPLA2-III inh; BODIPY FL product fluorescence interference, QFRET; inhibition, % at 12.2 µM; 8.5% of 2,000 active;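 active = average inhibition above the solvent-only control mean plus 3 SD, cut at about 6% in these data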;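 note: 0% = DMSO with substrate plus product and 100% = DMSO with substrate alone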
535nm interf DR: 535nm optical interference dose response, HGIII-sPLA2 counter-screen. shares compounds with sPLA2-III inh. BODIPY FL product fluorescence interference, cell-free. IC50, µM. 240 tested, under 10 active. AID 743455;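 active = IC50 at or below 10 µM; inactive = IC50 above 10 µM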
Active calls of the source: *; . = no result given; ! = not confirmed by another sample. Rows were chosen to be rich in hits. Some 1.9% of all compounds tested hit in one or more screens of this group.

SMILES	PLCg1 inh	PLCb3 inh	Arr AP2 block	proCasp7 act	procasp3 activ	sPLA2-III inh	sPLA2 confirm	535nm interf	others
NC(=S)NN=Cc1nccc2c(C(F)(F)C(F)(F)C(F)(F)F)cccc12	-49	-72	.	.	.	31*	39*	-4	535nm interf DR=>122
Cc1cc(C)c(-c2c(O)c3c(n(C)c2=O)CC(C)(C)CC3=O)c(C)c1	4	2	-11	-5	7	21*	-4	-2
COc1ccc(NC(=S)NC(=O)c2cccnc2)cc1	0	-4	36	-6	3	17	.	.
COc1ccc(NC(=O)Nc2cccc3c2O[C@H](CN(C)S(=O)(=O)c2ccc(OC)cc2)[C@@H](C)CN([C@H](C)CO)C3=O)cc1	0	-2	-3	7	2	-12	.	.
COc1ccc(OC)c(/C=N/NC2=NS(=O)(=O)c3ccccc32)c1	-53	-80	-7	9	12	3	.	.
O=C(N/C(=C/c1ccc(Cl)cc1)C(=O)N1CCOCC1)c1ccccc1	0	-6	5	-9	4	3	.	.
COc1ccc(NC(=S)NCCCN2CCOCC2)cc1	8	1	2	14	4	22*	1	0
O=C(NCc1ccco1)c1ccc(F)c(S(=O)(=O)N2CCCCC2)c1	0	1	21	-7	-5	-2	.	.
Nc1[nH]nc2nnc(-c3c(-c4ccccc4)nn4ccccc34)cc12	6	3	.	.	.	22*	9	-3
CCCCn1nnc(NC(=S)NC(=O)c2cccs2)n1	2	-2	10	-27	-26	23*	11	-5
Cc1ccc(-c2csc3nc(SCC(N)=O)n(Cc4ccccc4)c(=O)c23)cc1	3	-2	18	-4	-3	-17	.	.
O=C1c2ccccc2CN1CCSC(=S)N1CCOCC1	1	-2	25	4	-1	21*	6	-10
C=C1[C@@H](C)CN[C@@H]1CCO	2	-1	.	.	.	18	.	.
O=C(NNC(=S)NC(=O)c1ccccc1[N+](=O)[O-])c1ccccc1	-5	2	-2	-2	3	19*	24*	-3
CCOC(=O)c1c(C)[nH]c(C(=O)N2CCC(C(=O)OCC)CC2)c1C	-2	-10	-9	7	0	1	.	.
Cc1ccc(NNC(=O)c2ccc(Cl)cc2)nn1	-1	-5	-4	-6	-5	47*	73*	74*
CC(CCl)n1c(=O)c2ccccc2n1C(=O)c1ccccc1 (stereo not given)	0	-5	.	.	.	24*	4	-10
CC(C)CN1C(=O)[C@]2(CC(=O)N(C)C2c2ccccc2)c2cc(-n3cc(CN(C)C)nn3)ccc21 (stereo not given in full)	1	-2	.	.	.	-3	.	.
O=C1C(Cl)=C(N2CCCCCC2)C(=O)N1c1ccc(Cl)cc1	-6	-16	11	-11	-9	2	.	.
NC(=O)Cc1cn(-c2ncc(C(F)(F)F)cc2Cl)c2ccccc12	-12	-15	19	5	8	34*	14	-11
CCCCN1CNC(=S)N(Cc2ccccc2)C1	0	6	3	1	6	28*	19	-8
Cn1c(-c2cccc3ccccc23)n[nH]c1=S	0	-1	-7	-28	-2	20*	5	-4
CCn1c(-c2cccnc2)n[nH]c1=S	0	-1	-1	-4	-4	5	.	.
O=c1c2cnn(-c3ccccc3)c2ncn1Cc1ccccc1	0	2	5	9	6	5	.	.
CC(C)(C)c1ccc(S(=O)(=O)N2CCCC(C(=O)NCCN3CCC(Cc4ccccc4)CC3)C2)cc1 (stereo not given)	9	0	.	.	.	0	.	.
SMILES	PLCg1 inh	PLCb3 inh	Arr AP2 block	proCasp7 act	procasp3 activ	sPLA2-III inh	sPLA2 confirm	535nm interf	others
CCCCN(C)C(=O)CN1C(=O)C2CCCCN2C(=O)c2ccccc21 (stereo not given)	-2	0	.	.	.	-1	.	.
O=C(NNc1nc(-c2ccc(Br)cc2)cs1)c1ccco1	-7	-7	-20	-11	-8	46*	45*	12*
C/C(=N\NC(=O)c1ccccc1)c1ccccc1F	1	1	3	4	-1	1	.	.
O=C(CCc1ccccc1)N[C@H]1[C@H](OC(=O)c2cccnc2)CCC[C@@]12C(=O)N(Cc1ccccc1)c1ccccc12	1	-13	.	.	.	-10	.	.
COc1ccc(NC(=S)N2CCN(c3ccc4c(c3)C3CCN(C(=O)OCc5ccccc5)C4C3)CC2)c(OC)c1 (stereo not given)	1	3	.	.	.	25*	5	-22
COc1ccc(N2CCN(S(=O)(=O)c3ccc(OC)c(C(=O)N4CCCC4)c3)CC2)cc1	2	-6	-2	5	-3	8	.	.
CC(C)Sc1cc(N2CCCC2)nc(-c2ccccc2Cl)n1	8	-6	-4	11	5	22*	3	-7
CC(C)CN(C(=O)C1CCC1)c1c(N)n(Cc2ccccc2)c(=O)[nH]c1=O	2	-7	-8	4	-7	20*	2	-7
CCN(CC)C(=O)CC[C@H]1CC[C@]2(CCCN(c3ccccc3)C2)O1	-5	-9	.	.	.	12	.	.
CCC(C)[C@@H](C(=O)NCC1CCC(C(=O)O)CC1)n1nnc2ccccc2c1=O (stereo not given in full)	4	0	-3	5	-7	20*	2	-4
O=C(NCCCN1CCC(Cc2ccccc2)CC1)C1CCN(S(=O)(=O)N2CCOCC2)CC1	-2	2	22	.	.	-2	.	.
C[C@H](CO)N1C[C@H](C)[C@@H](CN(C)S(=O)(=O)c2ccc(F)cc2)Oc2ccc(NC(=O)C3CC3)cc2C1=O	-1	8	7	0	-4	-6	.	.
Cc1cccc(NC(=S)NNC(=O)c2ccc(O)cc2O)c1C	1	-5	-4	-13	-5	42*	33*	3	535nm interf DR=>122
COc1cc(CNc2ccc3[nH]c(=O)[nH]c3c2)ccc1OCc1ccccc1F	-27	-43	32	-6	-6	24*	24*	-1
C=CCNC(=O)/C(=C/c1cn(-c2ccccc2)nc1-c1cccc([N+](=O)[O-])c1)NC(=O)c1ccccc1	4	-3	20	-10	-12	21*	-12	-24

From PubChem
